ChEMBL document CHEMBL1649550, “Antibacterial properties and mode of action of a short acyl-lysyl oligomer” (2009)
Calls of active or inactive are those of the source. No cut-off for these calls is given here.

test system: Staphylococcus aureus; assay: Antibacterial activity against Staphylococcus aureus ATCC 29213 assessed as disruption of plasma membrane permeability at 4 times MIC by ethidium bromide uptake assay; format: functional, organism-based
Method in brief: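 S. aureus grown overnight in LB at 37°C to OD620 of 1, washed twice in PBS and resuspended in PBS with 0.5% glucose, then 10 min at 37°C. Cells added to EtBr (final 1.0 μg/ml) with compound (serial twofold concentrations), Triton 0.01% final, or antibiotic at 4× MIC. Fluorescence followed over time (ex 530, em 645 nm).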

Question: With `CN(C)[C@@H]1C(O)=C(C(N)=O)C(=O)[C@@]2(O)C(O)=C3C(=O)c4c(O)cccc4[C@@](C)(O)[C@H]3C[C@@H]12` as the compound, how does the Activity read?
Answer: inactive

Question: Which Activity does the source give for GENTAMICIN here?
Answer: inactive

Question: How did the Activity turn out when `O=C(O)c1cn(C2CC2)c2cc(N3CCNCC3)c(F)cc2c1=O` was run?
Answer: inactive
